Assay outcomes as filed in PubChem.
Shown are actives, neighbours in structure and some others; about 3.3% of the full set was active somewhere.
SENP8 block-1: blocks human SENP8 cleavage of Nedd8 substrate; Q96LD8; recombinant SENP8, Nedd8 substrate fluorescence; inhibition, % at 20 µM; actives 0.64% (n = 360,000); in the data active means inhibition mostly above about 40%, no sharp cut-off; inactive means mostly below about 27%
SENP7 inh: inhibitors of human SENP7 protease; inhibition, % at 5 µM; actives 1.5% (n = 330,000); recombinant SENP7, Z-RLRGG-aminoluciferin luminescence, 40 min;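 active means inhibition above about 50% at the single test dose, limit read from the data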;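 further: plate controls were DMSO with enzyme for no effect and no enzyme buffer wells for full effect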
SENP6 inh: blocks the human protease SENP6; Q9GZR1; Recombinant SENP6 catalytic domain, aminoluciferin luminescence; inhibition, % at 10 µM; actives 1.8% (n = 330,000);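 active means inhibition above about 50% at the single tested dose, limit read from the data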;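 further: plate controls were DMSO wells with enzyme for no effect and DMSO wells lacking enzyme for full effect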
Target sequence (Q9GZR1 628-1112 limits assumed): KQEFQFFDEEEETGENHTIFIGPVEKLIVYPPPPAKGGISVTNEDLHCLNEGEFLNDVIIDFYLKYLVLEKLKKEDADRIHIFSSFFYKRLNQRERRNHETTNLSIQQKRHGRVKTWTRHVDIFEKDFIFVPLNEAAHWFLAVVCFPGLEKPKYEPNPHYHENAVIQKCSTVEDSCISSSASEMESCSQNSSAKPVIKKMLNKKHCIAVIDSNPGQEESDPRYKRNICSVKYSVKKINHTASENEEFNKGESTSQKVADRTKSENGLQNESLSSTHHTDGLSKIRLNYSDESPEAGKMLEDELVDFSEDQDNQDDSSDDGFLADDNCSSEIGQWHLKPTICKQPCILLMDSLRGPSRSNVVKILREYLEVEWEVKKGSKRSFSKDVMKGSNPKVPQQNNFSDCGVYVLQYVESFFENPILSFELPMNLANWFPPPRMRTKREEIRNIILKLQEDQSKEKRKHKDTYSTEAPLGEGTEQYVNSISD
CendR NRP1 mod: alters CendR peptide binding to human NRP-1; O14786; FAM-RPARPAR peptide binding to NRP-1, fluorescence polarization; inhibition, % at 25 µM; actives 0.85% (n = 360,000); AID 602438;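 active means inhibition or corrected inhibition above about 18%, plus a signal ratio from 0.5 to 1.5, limit read from the data, passing the limit was not always enough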
SENP1 FRET inh: SENP1 (human) catalytic domain inhibition; recombinant SENP1 catalytic domain, CyPet-SUMO1-YPet FRET cleavage; inhibition, % at 10 µM; actives 0.21% (n = 360,000);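 active means inhibition at least 30% at 10 µM, raw YFP signal under a set limit, fluorescence ratio 0.5 to 1.5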;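 further: 0% = enzyme with DMSO and 100% = no enzyme wells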
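Test system: hSENP1 catalytic domain, recombinant; Amount: 20 pM final SENP1 enzyme; Medium: Tris pH 8 buffer plus EDTA, NaCl, BME, BSA, NP40, catalase; Schedule: 50 min enzyme reaction, room temperature, light-protected; Technique: FRET fluorescence in CFP and YFP emission channels; Controls: no-enzyme wells low, DMSO-plus-enzyme wells high control.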
SENP8 block-2: SENP8 protease inhibition. Q96LD8. purified SENP8, Z-RLRGG-aminoluciferin cleavage, luminescence. inhibition, % at 10 µM. actives 1.2% (n = 330,000); in the data active means inhibition above about 50%
SENP8 conf: confirmation of human SENP8 protease inhibitors. actives 40% (n = 6,200). AID 488912. Recombinant SENP8, Z-RLRGG-aminoluciferin luminescence, 60 min. shares compounds with SENP7 inh. inhibition, % at 12.5 µM;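 active means mean inhibition across replicates above about 50%, limit read from the data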
SENP6 confirm: confirmation of human SENP6 protease inhibitors. shares compounds with SENP7 inh. recombinant SENP6, Z-RLRGG-aminoluciferin luminescence. inhibition, % at 12.5 µM. actives 58% (n = 6,200). AID 488915
SENP7 confirm: human SENP7 inhibition, confirmed; inhibition, % at 12.5 µM; shares compounds with SENP7 inh; recombinant SENP7, Z-RLRGG-aminoluciferin luminescence, 40 min; actives 69% (n = 6,200)
Casp3 select: caspase-3 inhibition (SENP selectivity assay); shares compounds with SENP7 inh; purified caspase-3, Z-DEVD-aminoluciferin luminescence, 60 min; inhibition, % at 12.5 µM; AID 488918; actives 60% (n = 6,200);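 active means mean inhibition above about 50%, limit read from the data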;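 further: plate controls were enzyme with DMSO for no effect and wells without caspase-3 for full effect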
Luc interf: luminescence interference (SENP counter-screen); Pre-incubated SENP8/Z-RLRGG-aminoluciferin, luciferase luminescence interference; actives 39% (n = 6,200); inhibition, % at 12.5 µM; AID 488919; shares compounds with SENP7 inh;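 active means mean inhibition above about 50% when retested at one dose, limit read from the data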;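 further: plate controls were DMSO wells with completed reaction for no effect and substrate without enzyme for full effect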
Starred values were filed as active, the others as inactive; . = no result shown.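 How the source made its calls, unless noted: active means mean inhibition above about 50% in the one-dose retest (limit read from the data); inactive means the rest.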

SMILES	SENP8 block-1	SENP7 inh	SENP6 inh	CendR NRP1 mod	SENP1 FRET inh	SENP8 block-2	SENP8 conf	SENP6 confirm	SENP7 confirm	Casp3 select	Luc interf
CC1CCN(c2ccc(NC(=O)c3ccc(Br)o3)cc2)CC1	10	88*	81*	6	2	56*	32	30	26	27	14
O=C1/C(=C/N(C(=O)c2ccco2)c2ccc(Br)cc2)Sc2ccccc21	-109	80*	90*	-88	-47	84*	11	51*	72*	44	40
Cc1cc(N)n(-c2cc(C)c3ccccc3n2)n1	9	81*	79*	10	1	73*	-26	71*	93*	79*	70*
O=C(O)c1ccnc(SCC(=O)c2ccccc2)c1	0	26	61*	-4	0	10	0	-3	26	48	23
COc1ccccc1N1CCN(C(=O)CC(NC(=O)c2ccccc2Cl)c2ccccc2)CC1 (stereo unspecified)	9	-4	-12	-1	-2	0	.	.	.	.	.
CSc1ncccc1C(=O)N1CCC(C)(C(=O)O)C1 (stereo unspecified)	19	.	.	-13	4	.	.	.	.	.	.
CC(=O)N(C)c1ccc(NC(=S)Nc2cccc3ccccc23)cc1	-423	47	68*	16	-23	59*	-22	-10	3	-3	-1
O=C(Nc1cccc2ccccc12)c1cccc(F)c1	5	-4	0	-5	-1	-7	.	.	.	.	.
COc1ccc2[nH]c(C(=O)Nc3cccc(C)n3)cc2c1	-482	86*	91*	-1	2	85*	92*	92*	100*	92*	58*
COc1cc([N+](=O)[O-])cc(/C=N/NC(=O)C(C)Nc2cccc3ccccc23)c1O (stereo unspecified)	-66	12	68*	32*	-3	46	-4	-1	-6	4	4
COc1ccc(-c2nnc(SCC(=O)c3cccs3)o2)cc1	15	56*	24	13	2	27	16	36	83*	55*	10
CN(Cc1ccccc1)C(=O)c1ncn2c1c(=O)[nH]c1cccnc12	-13	.	.	-21	-2	.	.	.	.	.	.
O=C(O)c1cccc(NC(=O)c2ccccc2NC(=O)c2cccs2)c1	7	.	.	-7	2	.	.	.	.	.	.
Fc1ccccc1CSc1nnc(-c2ccccc2)o1	21	40	54*	-3	1	19	27	30	63*	24	23
CC1(C(=O)NS(=O)(=O)Cc2cccc(Cl)c2)CCN1C(=O)CC1CCCC1 (stereo unspecified)	7	.	.	-3	2	.	.	.	.	.	.
CCN(CC)S(=O)(=O)c1ccc(N=Nc2c(N)[nH]c(=O)[nH]c2=O)cc1	43*	26	52*	-6	1	20	15	11	14	37	2
CC(=O)N1c2ccc(S(=O)(=O)N3CCC(C(=O)Nc4cc(C)cc(C)c4)CC3)cc2CC1C (stereo unspecified)	-195	4	15	6	0	0	.	.	.	.	.
O=C(Nc1ccccc1)Nc1ccc(C(=O)N2CCOCC2)cc1	19	82*	59*	-23	0	61*	81*	81*	97*	93*	82*
CCN1/C(=C\c2ccc3cc(C)ccc3[n+]2CC)Sc2cc(C)c(C)cc21	30	.	.	-226	49	.	.	.	.	.	.
Nc1ccc(N(CCO)CCO)cc1	65*	21	57*	-11	21	29	20	22	15	6	4
Clc1cc(Cl)c(OCc2nc(-c3ccccn3)no2)cc1Cl	6	81*	61*	0	1	81*	15	50	96*	52*	8
CCCC(=O)N1CCC1(C)C(=O)NS(=O)(=O)c1cccs1 (stereo unspecified)	-1	.	.	-79	0	.	.	.	.	.	.
Cc1ccc(NC(=O)c2ocnc2C)cc1Cl	14	83*	81*	-16	-5	61*	76*	77*	94*	83*	47
O=C(O)c1ccccc1N=Nc1c(O)[nH]c2ccc([N+](=O)[O-])cc12	29	94*	99*	-25	-6	95*	98*	98*	101*	94*	37
COC(=O)C[C@H]1c2cc(C(F)(F)F)ccc2S(=O)(=O)N1C1CCCCC1	7	5	-3	14	1	-2	.	.	.	.	.
SMILES	SENP8 block-1	SENP7 inh	SENP6 inh	CendR NRP1 mod	SENP1 FRET inh	SENP8 block-2	SENP8 conf	SENP6 confirm	SENP7 confirm	Casp3 select	Luc interf
Nc1[nH]n(-c2ccccc2)c(=O)c1N=Nc1ccccc1	28	67*	72*	2	0	43	-4	45	83*	42	-6
Cc1cc(Cl)cc2sc(NC(=O)c3ccco3)nc12	-170	21	40	1	-1	-4	.	.	.	.	.
Cc1ccc(SCc2nc3ccccc3[nH]2)cc1	-67	49	57*	-1	-4	21	51*	47	76*	64*	56*
Cc1occc1C(=O)Nc1ccc2c(c1)OCO2	22	80*	84*	11	-1	54*	64*	63*	89*	90*	74*
Cc1cccc(C)c1NC(=O)C(c1ccc(C#N)cc1)n1c(=O)c(-c2cc3ccccc3[nH]2)nc2ccccc21 (stereo unspecified)	-386	.	.	9	-18	.	.	.	.	.	.
CCOC1=C2CN(S(=O)(=O)c3ccc(C)cc3)C(c3ccccc3)CC2N(S(=O)(=O)c2ccc(C)cc2)C(c2ccc(Br)cc2)C1 (stereo unspecified)	11	.	.	-10	2	.	.	.	.	.	.
COCCN1C(=O)C(C(=O)OC)CC2=C1CC(C)(C)CC2=O (stereo unspecified)	10	.	.	10	-7	.	.	.	.	.	.
COc1cc([N+](=O)[O-])cc(/C=N/NC(=O)c2cccnc2)c1O	37	23	50	-1	-8	16	.	.	.	.	.
O=C(CNc1ccc2ccccc2c1)N/N=C/c1ccc(C(=O)O)cc1	-203	0	-10	-12	-15	3	.	.	.	.	.
COc1ccc(NC(=O)c2cc3ccccc3o2)cc1	12	33	64*	6	1	35	44	35	71*	50*	9
COc1nc(C)ccc1-c1noc(-c2ccco2)n1	2	61*	70*	-7	-6	41	51*	57*	85*	69*	28
